Reference: ChEMBL document CHEMBL1148762, “Lysosome and HER3 (ErbB3) selective anticancer agent kahalalide F: semisynthetic modifications and antifungal lead-exploration studies” (J Med Chem, 2007)
pIC50: −log10 of the molar value.

How the values were obtained:
Aspergillus fumigatus = assay: Antimicrobial activity against Aspergillus fumigatus ATCC 90906; format: functional, organism-based
Candida albicans = assay: Antimicrobial activity against Candida albicans ATCC 90028; format: functional, organism-based
Cryptococcus neoformans = assay: Antimicrobial activity against Cryptococcus neoformans ATCC 90113; format: functional, organism-based
[1] = tested on: Mycobacterium intracellulare; assay: Antimicrobial activity against Mycobacterium intracellular ATCC 23068; format: functional, organism-based
ACHN = assay: Cytotoxicity against human ACHN cells; format: functional
Summary of the method: (§1)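 NCI Developmental Therapeutics Program cell panel. GI50 is the concentration that reduces growth of treated cells to half that of untreated controls. TGI is the concentration that completely halts growth.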

UACC-257 = assay: Cytotoxicity against human UACC257 cells; format: functional; summary of the method: as §1
HCT-15 = assay: Cytotoxicity against human HCT15 cells; format: functional; summary of the method: as §1
COLO 205 = assay: Cytotoxicity against human COLO205 cells; format: functional; summary of the method: as §1
HT-29 = assay: Cytotoxicity against human HT29 cells; format: functional; summary of the method: as §1
SK-OV-3 = assay: Cytotoxicity against human SK-OV3 cells; format: functional; summary of the method: as §1
A549 = assay: Cytotoxicity against human A549 cells; format: functional; summary of the method: as §1
SNB-75 = assay: Cytotoxicity against human SNB75 cells; format: functional; summary of the method: as §1
DU-145 = assay: Cytotoxicity against human DU145 cells; format: functional; summary of the method: as §1
Hs-578T = assay: Cytotoxicity against human HS578T cells; format: functional; summary of the method: as §1
KM12 = assay: Cytotoxicity against human KM12 cells; format: functional; summary of the method: as §1
RPMI-8226 = assay: Cytotoxicity against human RPMI8226 cells; format: functional; summary of the method: as §1
NCI-H322M = assay: Cytotoxicity against human NCI-H322M cells; format: functional; summary of the method: as §1
PC-3 = assay: Cytotoxicity against human PC3 cells; format: functional; summary of the method: as §1
HCC 2998 = assay: Cytotoxicity against human HCC2998 cells; format: functional; summary of the method: as §1

C/C=C1\NC(=O)[C@H](Cc2ccccc2)NC(=O)[C@@H](C(C)C)NC(=O)[C@@H]([C@@H](C)CC)NC(=O)[C@H](NC(=O)[C@H](NC(=O)[C@H](CCCNCc2ccncc2)NC(=O)[C@H]2CCCN2C(=O)[C@H](NC(=O)[C@@H](NC(=O)[C@@H](NC(=O)[C@H](NC(=O)CCCC(C)C)C(C)C)[C@@H](C)O)C(C)C)C(C)C)[C@@H](C)CC)[C@@H](C)OC(=O)[C@H](C(C)C)NC1=O
pIC50 (Aspergillus fumigatus): 5.37 | pIC50 (Candida albicans): 5.38 | pIC50 (Cryptococcus neoformans): 5.67 | pIC50 [1]: < 4.70

C/C=C1\NC(=O)[C@H](Cc2ccccc2)NC(=O)[C@@H](C(C)C)NC(=O)[C@@H]([C@@H](C)CC)NC(=O)[C@H](NC(=O)[C@H](NC(=O)[C@H](CCCNC(=O)c2cc3ccc(N(CC)CC)cc3oc2=O)NC(=O)[C@H]2CCCN2C(=O)[C@H](NC(=O)[C@@H](NC(=O)[C@@H](NC(=O)[C@H](NC(=O)CCCC(C)C)C(C)C)[C@@H](C)O)C(C)C)C(C)C)[C@@H](C)CC)[C@@H](C)OC(=O)[C@H](C(C)C)NC1=O
pIC50 (Aspergillus fumigatus): < 4.93 | pIC50 (Candida albicans): < 4.93 | pIC50 (Cryptococcus neoformans): < 4.93 | pIC50 [1]: < 4.93

CC(=O)O[C@H]1C(=O)[C@@]2(C)[C@H]([C@H](OC(=O)c3ccccc3)[C@]3(O)C[C@H](OC(=O)[C@H](O)[C@@H](NC(=O)c4ccccc4)c4ccccc4)C(C)=C1C3(C)C)[C@]1(OC(C)=O)CO[C@@H]1C[C@@H]2O [PACLITAXEL]
GI50 (ACHN): 398 nM | TGI (ACHN): 12600 nM | GI50 (UACC-257): 40 nM | TGI (UACC-257): 25100 nM | GI50 (HCT-15): 158 nM | TGI (HCT-15): 15800 nM | GI50 (COLO 205): 3 nM | TGI (COLO 205): 316 nM | GI50 (HT-29): 2 nM | TGI (HT-29): 251 nM | GI50 (SK-OV-3): 8 nM | TGI (SK-OV-3): 15800 nM | GI50 (A549): 4 nM | TGI (A549): 25100 nM | GI50 (SNB-75): 4 nM | TGI (SNB-75): 126 nM | GI50 (DU-145): 5 nM | TGI (DU-145): 794 nM | GI50 (Hs-578T): 3 nM | TGI (Hs-578T): 100 nM | GI50 (KM12): 4 nM | TGI (KM12): 15800 nM | GI50 (RPMI-8226): 2 nM | TGI (RPMI-8226): 5010 nM | GI50 (NCI-H322M): 13 nM | TGI (NCI-H322M): 6310 nM | GI50 (PC-3): 4 nM | TGI (PC-3): 10000 nM | GI50 (HCC 2998): 3 nM | TGI (HCC 2998): 126 nM

C/C=C1\NC(=O)[C@H](Cc2ccccc2)NC(=O)[C@@H](C(C)C)NC(=O)[C@@H]([C@@H](C)CC)NC(=O)[C@H](NC(=O)[C@H](NC(=O)[C@H](CCCNCc2ccc(F)cc2)NC(=O)[C@H]2CCCN2C(=O)[C@H](NC(=O)[C@@H](NC(=O)[C@@H](NC(=O)[C@H](NC(=O)CCCC(C)C)C(C)C)[C@@H](C)O)C(C)C)C(C)C)[C@@H](C)CC)[C@@H](C)OC(=O)[C@H](C(C)C)NC1=O
pIC50 (Aspergillus fumigatus): < 4.90 | pIC50 (Candida albicans): < 4.90 | pIC50 (Cryptococcus neoformans): 5.42 | pIC50 [1]: < 4.70

C/C=C1\NC(=O)[C@H](Cc2ccccc2)NC(=O)[C@@H](C(C)C)NC(=O)[C@@H]([C@@H](C)CC)NC(=O)[C@H](NC(=O)[C@H](NC(=O)[C@H](CCCN)NC(=O)[C@H]2CCCN2C(=O)[C@H](NC(=O)[C@@H](NC(=O)[C@@H](NC(=O)[C@H](NC(=O)CCCC(C)C)C(C)C)C(C)=O)C(C)C)C(C)C)[C@@H](C)CC)[C@@H](C)OC(=O)[C@H](C(C)C)NC1=O
pIC50 (Aspergillus fumigatus): < 4.87 | pIC50 (Candida albicans): 4.91 | pIC50 (Cryptococcus neoformans): 5.36 | pIC50 [1]: < 4.70
